Measured values published in ChEMBL document CHEMBL1155352, “Antiparasitic activities of novel, orally available fumagillin analogs” (Bioorg Med Chem Lett, 2009).
≈ marks a conversion by molar mass, not a printed value. Calls of active or inactive are those of the source. The rule behind the calls is not given here.

Legend:
[1] = test system: Leishmania donovani; experiment: Antiparasitic activity against Leishmania donovani at <100 ug/mL; assay type: functional, organism-based
[2] = test system: Entamoeba histolytica; experiment: Antiparasitic activity against Entamoeba histolytica HMI:IMSS trophozoites after 60 hrs; assay type: functional, organism-based, HM-1:IMSS
[3] = test system: Plasmodium falciparum; experiment: Antiparasitic activity against Plasmodium falciparum W2 infected in human erythrocytes after 72 hrs by FACS; assay type: functional, organism-based
[4] = target: Methionine aminopeptidase 2 (Homo sapiens) (UniProt P50579); experiment: Inhibition of human MetAP2 assessed as residual activity at 800 nM after 8 hrs by Met-AMC based fluorescence assay
Method in brief: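 Human MetAP2 (80 nM) preincubated with compound at 800 nM for 8 h; remaining free enzyme activity then read by Met-AMC fluorescence and reported as residual activity.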

[5] = test system: Trypanosoma brucei; experiment: Antiparasitic activity against Trypanosoma brucei 427 after 48 hrs; assay type: functional, organism-based
[6] = test system: Plasmodium falciparum; experiment: Antiparasitic activity against Plasmodium falciparum D2 infected in human erythrocytes after 72 hrs by FACS; assay type: functional, organism-based
[7] = test system: Plasmodium berghei; experiment: Antiparasitic activity against Plasmodium berghei infected Swiss Webster mice (Mus musculus) assessed as protection against parasite infection at 25 mg/kg, subcutaneously administered every 12 hrs for 4 days measured after 12 days; assay type: functional, organism-based; design: dose 25 mg/kg
Method in brief: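 P. berghei-infected mice, infected on Day 1, dosed subcutaneously with 25 mg/kg every 12 h; PBS-dosed controls. Survival followed over days post infection; each data point mean of triplicates.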

[8] = Entamoeba histolytica, HM-1:IMSS, 60 h, read-out: IC50
[9] = Plasmodium falciparum, W2, 72 h, read-out: IC50
[10] = Trypanosoma brucei, 427, 48 h, read-out: IC50
[11] = Plasmodium falciparum, D2, 72 h, read-out: IC50

Methionine aminopeptidase 2 (Homo sapiens), sequence (P50579 2-478 limits assumed): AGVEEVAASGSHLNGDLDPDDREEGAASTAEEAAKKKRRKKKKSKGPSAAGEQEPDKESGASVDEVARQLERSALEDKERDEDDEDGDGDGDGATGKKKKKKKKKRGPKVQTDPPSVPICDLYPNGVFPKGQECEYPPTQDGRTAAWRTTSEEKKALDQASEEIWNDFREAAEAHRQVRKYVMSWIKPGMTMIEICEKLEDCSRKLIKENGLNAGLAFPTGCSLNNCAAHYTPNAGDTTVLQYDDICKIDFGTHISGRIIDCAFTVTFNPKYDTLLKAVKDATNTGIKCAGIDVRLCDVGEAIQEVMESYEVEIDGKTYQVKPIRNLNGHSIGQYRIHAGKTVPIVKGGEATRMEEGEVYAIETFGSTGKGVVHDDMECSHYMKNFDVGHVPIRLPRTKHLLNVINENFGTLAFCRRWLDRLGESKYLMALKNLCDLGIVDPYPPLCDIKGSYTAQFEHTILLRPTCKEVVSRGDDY

Q: How did the Activity [1] turn out when `CO[C@@H]1[C@H](OC(=O)NCc2ccc(C(=O)O)cc2)CC[C@]2(CO2)[C@H]1[C@@]1(C)O[C@@H]1CC=C(C)C` was run?
A: The Activity was “Active”.

Q: And the IC50 [2, 8]?
A: The IC50 was 0.01 µg/mL (≈ 0.0218 µM).

Q: And the IC50 [3, 9]?
A: Its IC50 is 0.0205 µg/mL (≈ 0.0446 µM).

Q: And the Activity [4]?
A: The Activity was 3%.

Q: What about the IC50 [5, 10] of the same compound?
A: The IC50 was 42 µg/mL (≈ 91.4 µM).

Q: `CO[C@@H]1[C@H](OC(=O)N[C@@H](C(=O)Nc2cccc(C(=O)O)c2)C(C)C)CC[C@]2(CO2)[C@H]1[C@@]1(C)O[C@@H]1CC=C(C)C` was tested. Which Activity [1] did it give?
A: Its Activity is “inactive”.

Q: What about the IC50 [2, 8] of the same compound?
A: The IC50 was 0.497 µg/mL (≈ 0.913 µM).

Q: What about the IC50 [6, 11] of the same compound?
A: The IC50 was 0.136 µg/mL (≈ 0.25 µM).

Q: And the Activity [4]?
A: The Activity was 4%.

Q: What about the IC50 [5, 10] of the same compound?
A: Its IC50 is 14 µg/mL (≈ 25.7 µM).

Q: Which results are given for `CO[C@@H]1[C@H](OC(=O)NN2CCOCC2)CC[C@]2(CO2)[C@H]1[C@@]1(C)O[C@@H]1CC=C(C)C`?
A: Activity [1]: inactive; IC50 [2, 8]: 0.01 µg/mL (≈ 0.0244 µM); IC50 [3, 9]: 0.00774 µg/mL (≈ 0.0189 µM); Activity [4]: 6%; IC50 [5, 10]: 28 µg/mL (≈ 68.2 µM)

Q: Which IC50 [2, 8] does the source give for `CO[C@@H]1[C@H](OC(=O)/C=C/C=C/C=C/C=C/C(=O)O)CC[C@]2(CO2)[C@H]1[C@@]1(C)O[C@@H]1CC=C(C)C` [FUMAGILLIN] here?
A: Its IC50 is 0.005 µg/mL (≈ 0.0109 µM).

Q: And the IC50 [3, 9]?
A: The IC50 was 0.0996 µg/mL (≈ 0.217 µM).

Q: What about the IC50 [5, 10] of the same compound?
A: Its IC50 is 26 µg/mL (≈ 56.7 µM).

Q: How did the IC50 [2, 8] turn out when `CO[C@@H]1[C@H](OC(=O)NC(=O)CCl)CC[C@]2(CO2)[C@H]1[C@@]1(C)O[C@@H]1CC=C(C)C` [O-CHLOROACETYLCARBAMOYLFUMAGILLOL] was run?
A: Its IC50 is 0.026 µg/mL (≈ 0.0647 µM).

Q: And the IC50 [3, 9]?
A: Its IC50 is 0.0123 µg/mL (≈ 0.0306 µM).

Q: And the IC50 [5, 10]?
A: The IC50 was 2.8 µg/mL (≈ 6.97 µM).

Q: Which results are given for `CO[C@@H]1[C@H](OC(=O)N[C@H]2CN3CCC2CC3)CC[C@]2(CO2)[C@H]1[C@@]1(C)O[C@@H]1CC=C(C)C`?
A: Activity [1]: inactive; IC50 [2, 8]: 1.26 µg/mL (≈ 2.9 µM); IC50 [3, 9]: 0.0394 µg/mL (≈ 0.0907 µM)

Q: What does the source list for `CO[C@@H]1[C@H](OC(=O)N[C@@H](C(=O)NCCC2CCCN2C)C(C)C)CC[C@]2(CO2)[C@H]1[C@@]1(C)O[C@@H]1CC=C(C)C` (some centres not stated)?
A: Activity [7]: Active; Activity [1]: inactive; IC50 [2, 8]: 1.39 µg/mL (≈ 2.59 µM); IC50 [6, 11]: 0.0347 µg/mL (≈ 0.0648 µM); Activity [4]: 5%; IC50 [5, 10]: 19 µg/mL (≈ 35.5 µM)

Q: `CO[C@@H]1[C@H](OC(=O)N[C@@H](C(=O)NN2CCCCC2)C(C)C)CC[C@]2(CO2)[C@H]1[C@@]1(C)O[C@@H]1CC=C(C)C` was tested. Which Activity [1] did it give?
A: Its Activity is “inactive”.

Q: What about the IC50 [2, 8] of the same compound?
A: Its IC50 is 0.0643 µg/mL (≈ 0.127 µM).

Q: What about the IC50 [6, 11] of the same compound?
A: The IC50 was 0.0288 µg/mL (≈ 0.0567 µM).

Q: What about the IC50 [5, 10] of the same compound?
A: Its IC50 is 55 µg/mL (≈ 108 µM).

Q: With `CO[C@@H]1[C@H](OC(=O)N[C@@H](C(=O)NCCCN(C)C)C(C)C)CC[C@]2(CO2)[C@H]1[C@@]1(C)O[C@@H]1CC=C(C)C` as the compound, how does the Activity [1] read?
A: The Activity was “inactive”.

Q: What about the IC50 [2, 8] of the same compound?
A: Its IC50 is 2.28 µg/mL (≈ 4.47 µM).

Q: What about the IC50 [6, 11] of the same compound?
A: Its IC50 is 0.0263 µg/mL (≈ 0.0516 µM).

Q: What about the IC50 [5, 10] of the same compound?
A: The IC50 was 25 µg/mL (≈ 49 µM).

Q: Which Activity [1] does the source give for `CO[C@@H]1[C@H](OC(=O)N2CCC(C(=O)O)CC2)CC[C@]2(CO2)[C@H]1[C@@]1(C)O[C@@H]1CC=C(C)C` here?
A: The Activity was “inactive”.

Q: And the IC50 [2, 8]?
A: Its IC50 is 0.087 µg/mL (≈ 0.199 µM).

Q: What about the IC50 [3, 9] of the same compound?
A: Its IC50 is 0.0367 µg/mL (≈ 0.0839 µM).

Q: What about the Activity [4] of the same compound?
A: Its Activity is 8%.

Q: And the IC50 ([5]; BLD = below limit of detection)?
A: The IC50 was “BLD”.

Q: How did the Activity [1] turn out when `CO[C@@H]1[C@H](OC(=O)N[C@@H](C(N)=O)C(C)C)CC[C@]2(CO2)[C@H]1[C@@]1(C)O[C@@H]1CCC(C)(C)O` was run?
A: Its Activity is “inactive”.

Q: What about the IC50 ([2]; BLD = below limit of detection) of the same compound?
A: The IC50 was “BLD”.

Q: And the IC50 ([3]; BLD = below limit of detection)?
A: The IC50 was “BLD”.

Q: And the Activity [4]?
A: Its Activity is 90%.

Q: And the IC50 ([5]; BLD = below limit of detection)?
A: The IC50 was “BLD”.

Q: What does the source list for `CO[C@@H]1[C@H](OC(=O)NC(C)(C)C(=O)N2CCN(Cc3ccccc3)CC2)CC[C@]2(CO2)[C@H]1[C@@]1(C)O[C@@H]1CC=C(C)C`?
A: Activity [1]: inactive; IC50 [2, 8]: 2.54 µg/mL (≈ 4.46 µM); IC50 ([6]; BLD = below limit of detection): BLD; IC50 ([5]; BLD = below limit of detection): BLD
